Here are results for 2 molecules from ChEMBL document CHEMBL1152494, “Synthesis of some new 1,3,4-thiadiazol-2-ylmethyl-1,2,4-triazole derivatives and investigation of their antimicrobial activities” (2009).

What all share (format): functional
The test system of one assay is Staphylococcus aureus. Nature of the assay: Antimicrobial activity against Staphylococcus aureus ATCC […] at 10 ug after 18 hrs by agar-well diffusion assay. To be noted: ATCC 25923, 18 h, read-out: IZ. Summed up:
(§1)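 Organisms suspended in Mueller Hinton broth, diluted to about 10⁶ cfu/mL, and flood-inoculated onto Mueller Hinton agar, then dried. Samples dissolved in DMSO were added to 5 mm wells cut in the agar. Plates were incubated 18 h at 35 °C, and inhibition zones were measured. Ampicillin was the standard drug, with a DMSO solvent control.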

In assay [1] the test system is Yersinia pseudotuberculosis. The assay can be described thus: Antimicrobial activity against Yersinia pseudotuberculosis ATCC 911 at 10 ug after 18 hrs by agar-well diffusion assay. As to conditions: ATCC 911, 18 h, read-out: IZ. The essentials: (§2)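 Bacteria were suspended in Mueller Hinton broth at about 10⁶ cfu/mL and flood-inoculated onto Mueller Hinton agar, then dried. Samples in DMSO went into 5-mm cork-bored wells. Plates were incubated 18 h at 35 °C and the zone of inhibition was read. Ampicillin was the standard, with a DMSO solvent control.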

For the next assay, the system named is Bacillus cereus. The assay can be described thus: Antimicrobial activity against Bacillus cereus 702 Roma at 10 ug after 18 hrs by agar-well diffusion assay. To be noted: read-out: IZ. Summed up:
as §1

Another assay concerns Enterococcus faecalis. Nature of the assay: Antimicrobial activity against Enterococcus faecalis ATCC 29212 at 10 ug after 18 hrs by agar-well diffusion assay. As to conditions: ATCC 29212, 18 h, read-out: IZ. Summed up: as §1
The subject of another assay is Candida albicans. Nature of the assay: Antimicrobial activity against Candida albicans ATCC 60193 at 5 ug after 18 hrs by agar-well diffusion assay. Summed up:
(§3)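 Yeasts were suspended in Mueller Hinton broth at about 10⁶ cfu/mL and flood-inoculated onto Sabouraud dextrose agar, then dried. Samples in DMSO went into 5-mm wells. Plates were incubated 18 h at 35 °C and inhibition zones were measured. Fluconazole was the standard, with a DMSO solvent control.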

The next assay deals with Pseudomonas aeruginosa. The assay can be described thus: Antimicrobial activity against Pseudomonas aeruginosa ATCC 27853 at 10 ug after 18 hrs by agar-well diffusion assay. As to conditions: ATCC 27853, 18 h, read-out: IZ. Summed up:
as §1

The test system of the next assay is Escherichia coli. The assay can be described thus: Antimicrobial activity against Escherichia […] at 10 ug after 18 hrs by agar-well diffusion assay. As to conditions: read-out: IZ. The essentials:
as §2

The subject of the next assay is Candida tropicalis. The assay can be described thus: Antimicrobial activity against Candida tropicalis ATCC 13803 at 5 ug after 18 hrs by agar-well diffusion assay. Summed up: as §3

Activity calls are given as the source filed them. The rule behind the calls is not given here.

Take `CC1(C)S[C@@H]2[C@H](NC(=O)[C@H](N)c3ccccc3)C(=O)N2[C@H]1C(=O)O` [AMPICILLIN]: the zone of inhibition at 10 µg/disc in the assay with Staphylococcus aureus stood at 35 mm; in assay [1] it was 18 mm; in the assay with Bacillus cereus, 15 mm; in the assay on Enterococcus faecalis, 10 mm; with Pseudomonas aeruginosa, 18 mm; in the assay with Escherichia coli, 10 mm. Further, the “inhibition zone (IZ)” value with Candida albicans and in the assay with Candida tropicalis was “inactive” in each case.

Take `OC(Cn1cncn1)(Cn1cncn1)c1ccc(F)cc1F` [FLUCONAZOLE]: the zone of inhibition at 5 µg/disc worked out at 25 mm in the assay on Candida albicans (ATCC 60193, 18 h, read-out: IZ) and 25 mm in the assay on Candida tropicalis (ATCC 13803, 18 h, read-out: IZ).
